The results in this text go back to ChEMBL document CHEMBL1148022, “Discovery of new C3aR ligands. Part 2: amino-piperidine derivatives” (Bioorg Med Chem Lett, 2007).

Each structure is given as a SMILES string. Activity calls are given as the source filed them. The calls are words filed in the database; no cut-off is given here.

The term IC50 denotes the concentration at which inhibition is half-maximal. A high value points to weaker potency. As usually defined, the bioavailability is the share of a dose that reaches the circulation, judged against a reference dose that is usually intravenous. A low value points to little systemic uptake. One may read the half-life as the time in which the quantity being followed falls by half. The low end stands for fast loss, the high end for slow loss. Usually EC50 stands for the concentration giving half of the maximal effect. High values mean a need for much substance, low ones an effect from little substance.

The target in data set [1] is T1, C3a anaphylatoxin chemotactic receptor (Homo sapiens) (UniProt Q16581).
T1 sequence (whole entry): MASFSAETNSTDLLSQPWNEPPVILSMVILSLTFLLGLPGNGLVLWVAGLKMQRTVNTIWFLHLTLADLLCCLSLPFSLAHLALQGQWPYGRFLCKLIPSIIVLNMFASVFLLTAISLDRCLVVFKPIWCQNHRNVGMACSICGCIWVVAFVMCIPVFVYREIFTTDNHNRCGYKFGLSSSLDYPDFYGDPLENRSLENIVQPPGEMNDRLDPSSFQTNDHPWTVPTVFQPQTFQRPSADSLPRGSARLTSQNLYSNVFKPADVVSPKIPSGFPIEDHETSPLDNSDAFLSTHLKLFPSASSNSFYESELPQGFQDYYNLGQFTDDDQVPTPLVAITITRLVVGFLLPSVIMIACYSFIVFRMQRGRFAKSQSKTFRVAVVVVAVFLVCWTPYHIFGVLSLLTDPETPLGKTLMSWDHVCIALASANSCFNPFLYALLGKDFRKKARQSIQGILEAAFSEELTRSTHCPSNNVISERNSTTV
Description: (§1) Displacement of [125I]C3a from human C3a receptor expressed in HMC1 cells co-expressing aequorin. In kind it is cell-based. Summed up:
(§2)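 Scintillation proximity assay used wheat germ agglutinin beads and membranes from HMC-1 cells co-expressing Aequorin and human C3aR. Test compound was added at various concentrations with 0.02 nM ¹²⁵I-C3a in 50 mM Tris/2 mM MgCl₂/0.5% BSA. Non-specific binding was defined with 1 nM C3a. Plates were incubated 3 h at rt and read by scintillation counting. Values are means of three experiments.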
On the technique in general: In a radioligand displacement assay an active substance lowers the binding of a labelled ligand.

The target in data set [2] is T2, C3a anaphylatoxin chemotactic receptor (Homo sapiens, UniProt Q16581).
T2 sequence (Q16581 whole entry): T1 sequence (whole entry)
Described as §1. It counts as cell-based. Put shortly: as §2

Data set [3] can be described thus: Oral bioavailability in rat at 1 mg/kg. The following applies: in vivo. In kind it is ADME, organism-based. Summed up: (§3)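 Male rats received a single oral or iv dose of 1 mg/kg.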
Data set [4] can be described thus: Clearance in rat microsomes. In kind it is ADME, Liver, Microsome.
Data set [5] can be described thus: Elimination half life in rat at 1 mg/kg, iv and 1 mg/kg, po. In kind it is ADME, organism-based. The following applies: in vivo. Put shortly:
as §3

The subject of the next data set is Hepatocyte. Description: Clearance in rat hepatocytes. In kind it is ADME, cell-based, Liver.
The nature of data set [6]: Permeability across Caco-2 cells. It counts as ADME, cell-based. To be noted: human, read-out: permeability. For orientation: Caco-2 monolayers are a common model of the intestinal barrier.
Data set [7] addresses T2, C3a anaphylatoxin chemotactic receptor. Description: Antagonist activity at human C3a receptor expressed in HMC1 cells co-expressing aequorin. In kind it is functional, cell-based. Summed up:
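Aequorin/human C3aR HMC-1 cells were loaded with coelenterazine for 2 h. They were then plated and pre-treated with compound dilutions for 1 h at 37 °C, 1% DMSO. C3a agonist was then injected at 5 nM final. Light emission was the read-out.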

The target is the same in data set [8]. Description: Agonist activity at human C3a receptor expressed in HMC1 cells co-expressing aequorin. In kind it is functional, cell-based. Put shortly:
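They were then diluted fourfold and held 1 h at 37 °C. Compound was injected at 1% DMSO final. Luminescence was recorded for 30 s right after injection. Maximal signal was set with 50 nM C3a.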

Regarding `O=C(NC1CCN(C(=O)CCc2ccccn2)CC1)C1c2cc(Cl)ccc2Oc2ccc(Cl)cc21`, in [1], the “Log IC50” value is “inactive”.
As for `Cc1cc(C)cc(C(C(=O)NC2CCN(C(=O)CCc3cccnc3)CC2)C2CCCCC2)c1` (stereo not drawn), the IC50 in [2] is 126 nM.
In turn, `O=C(NC1CCN(C(=O)CCc2cccnc2)CC1)C(C1CCCCC1)C1CCCCC1` had an IC50 in data set [2] of 1000 nM. For the same compound, the bioavailability in [3] stood at 6%. For the same compound, the CL in data set [4] came out at 675 µL/min. The half-life in data set [5] is 12 min.
As for `O=C(NC1CCN(C(=O)CCc2ccccc2F)CC1)C(c1ccccc1)C1CCCCC1` (stereo not drawn), the half-maximal inhibitory concentration (IC50) in [2] was 2000 nM.
Still for that read-out and setting: the value for `O=C(NC1CCN(C(=O)CCc2cccnc2)CC1)C(c1ccccc1)C1CCCCC1` (single isomer, unassigned; epimer A) was 5010 nM; that for `CC1(C)CC(C(C(=O)NC2CCN(C(=O)CCc3cccnc3)CC2)c2ccccc2)CC(C)(C)C1` (stereo not drawn) was 63100 nM.
On to `O=C(NC1CCN(C(=O)CCc2cccnc2)CC1)C(CC1CCCCC1)c1ccccc1` (stereo not drawn), for which the IC50 in data set [2] is 794 nM. Also, the bioavailability in [3] came out at 1%. The CL is 500 µL/min in data set [4] and 44 µL/min in the data set on Hepatocyte. Also, in data set [5], the half-life is 42 min.
On to `Cc1ccc(C(C(=O)NC2CCN(C(=O)CCc3cccnc3)CC2)C2CCCCC2)cc1` (stereo not drawn), for which, in [2], the IC50 is 794 nM.
With `O=C(NC1CCN(C(=O)CCc2cccnc2)CC1)C(c1ccc(Cl)cc1)C1CCCCC1` (stereo not drawn), the Papp in data set [6] is 10 ×10⁻⁶ cm/s. Besides, in data set [2], the IC50 was 200 nM. In addition, the bioavailability in [3] came to 0%. Besides, the CL in data set [4] stood at 500 µL/min; in the data set on Hepatocyte it was 28 µL/min. The same compound gave a half-life in data set [5] of 18 min.
`O=C(NC1CCN(C(=O)CCc2cccnc2)CC1)C(c1ccccc1)C1CC=CC1` (stereo not drawn): in [2], the IC50 is 3160 nM.
The same measure, in the same setting: the value for `O=C(NC1CCN(C(=O)CCc2cccnc2)CC1)C1c2ccccc2Cc2ccccc21` was 79400 nM; that for `O=C(NC1CCN(C(=O)CCc2cccnc2)CC1)C(c1ccsc1)C1CCCCC1` (stereo not drawn) was 200 nM.
As for `O=C(NC1CCN(C(=O)CCc2cccnc2)CC1)C1c2cc(Cl)ccc2Oc2ccc(Cl)cc21`, the IC50 in data set [2] was 1580 nM; in data set [7] it was 631 nM.
In turn, `O=C(NC1CCN(C(=O)/C=C/c2ccccc2F)CC1)C(c1ccccc1)C1CCCCC1` (stereo not drawn) had an IC50 in [2] of 12600 nM.
Regarding `O=C(NC1CCN(C(=O)CCc2cccnc2)CC1)C(c1ccc(F)cc1)C1CCCCC1` (stereo not drawn), the IC50 in data set [2] is 158 nM.
Regarding `O=C(NC1CCN(C(=O)CCc2cccnc2)CC1)C(c1ccccc1)c1ccccc1`, the Papp in [6] stood at 8.5 ×10⁻⁶ cm/s. Besides, the IC50 in [2] was 12600 nM; in data set [7], 3160 nM. Further, the bioavailability in [3] came out at 5%. For the same compound, the CL worked out at 500 µL/min in [4] and 21 µL/min in the data set with Hepatocyte. The same compound showed a half-life in data set [5] of 6 min.
In turn, `O=C(NC1CCN(C(=O)CCc2cccnc2)CC1)C(c1ccc([N+](=O)[O-])cc1)C1CCCCC1` (stereo not drawn) showed an IC50 in data set [2] of 316 nM.
As for `O=C(NC1CCN(C(=O)CCc2ccc(F)nc2)CC1)C(c1ccccc1)C1CCCCC1` (stereo not drawn), the Papp in data set [6] was found to be 19 ×10⁻⁶ cm/s. The compound further showed an IC50 in data set [2] of 1260 nM. In data set [3], this compound displayed a bioavailability of 0%. The compound also had a CL in [4] of 782 µL/min. This compound had a half-life in [5] of 18 min.
The compound `O=C(NC1CCN(C(=O)CCc2cccnc2)CC1)C(c1ccccc1)C1CCCC1` (stereo not drawn) showed an IC50 in data set [2] of 794 nM.
In data set [8], `O=C(NC1CCN(C(=O)CCc2cccnc2)CC1)C(c1ccc2ccccc2c1)C1CCCCC1` (stereo not drawn) gave an EC50 of 1580 nM. The IC50 in data set [2] was 794 nM. The compound also yielded a bioavailability in data set [3] of 9%. The compound further gave a CL in [4] of 585 µL/min. Also, in data set [5], the half-life is 30 min.
Regarding `Cc1cncc(/C=C/C(=O)N2CCC(NC(=O)C(c3ccccc3)C3CCCCC3)CC2)c1` (stereo not drawn), the Papp in [6] stood at 7.9 ×10⁻⁶ cm/s. For the same compound, in [2], the IC50 was 50100 nM. In data set [3], the bioavailability amounted to 3%. In addition, the CL in data set [4] came to 175 µL/min; in the data set on Hepatocyte, 21 µL/min. The half-life in data set [5] was 18 min.
In turn, `COc1ccc(C(C(=O)NC2CCN(C(=O)CCc3cccnc3)CC2)C2CCCCC2)cc1` (stereo not drawn) gave an IC50 in [2] of 631 nM.
The compound `Cc1ccccc1C(C(=O)NC1CCN(C(=O)CCc2cccnc2)CC1)C1CCCCC1` (stereo not drawn) gave an IC50 in [2] of 2510 nM.
As to `O=C(NC1CCN(C(=O)CCc2cccnc2)CC1)C(c1cc(F)c(F)c(F)c1)C1CCCCC1` (stereo not drawn), it took 794 nM to reach a half-maximal effect in [8] (EC50). In addition, the IC50 in data set [2] was 100 nM. The same compound displayed a bioavailability in data set [3] of 0%. Moreover, the CL in data set [4] worked out at 609 µL/min; in the data set on Hepatocyte, 17 µL/min. The compound further gave a half-life in data set [5] of 18 min.
As for `O=C(NC1CCN(C(=O)CCc2cccnc2F)CC1)C(c1ccccc1)C1CCCCC1` (stereo not drawn), a half-maximal response in data set [8] (EC50) required 200 nM. For the same compound, in data set [2], the IC50 was 31.6 nM.
Regarding `O=C(NC1CCN(C(=O)CCc2ccncc2)CC1)C1c2cc(Cl)ccc2Oc2ccc(Cl)cc21`, the “Log IC50” value in [1] was “inactive”.
Regarding `O=C(NC1CCN(C(=O)CCc2cccnc2)CC1)C(c1ccccc1)C1CCCCC1` (stereo not drawn), the Papp in data set [6] came out at 12 ×10⁻⁶ cm/s. This compound also gave an EC50 in [8] of 2000 nM. In [2], this compound had an IC50 of 794 nM. In [3], this compound yielded a bioavailability of 5%. Further, the CL in data set [4] was determined as 500 µL/min; with Hepatocyte, 33 µL/min. Further, the half-life in data set [5] was 12 min.
In the case of `Cc1cccc(C(C(=O)NC2CCN(C(=O)CCc3cccnc3)CC2)C2CCCCC2)c1` (stereo not drawn), in data set [2], the IC50 is 79.4 nM.
In the case of `O=C(NC1CCN(C(=O)CCc2cccnc2)CC1)C(c1ccc(Cl)cc1)c1ccc(Cl)cc1`, the Papp in data set [6] is 6.3 ×10⁻⁶ cm/s. Moreover, the IC50 in data set [2] is 20000 nM. The compound further returned a bioavailability in data set [3] of 0%. Further, the CL in data set [4] was 175 µL/min. This compound gave a half-life in [5] of 24 min.
The compound `CC1(C)CCC(C(C(=O)NC2CCN(C(=O)CCc3cccnc3)CC2)c2ccccc2)CC1` (stereo not drawn) showed an IC50 in data set [2] of 1000 nM.
Same read-out and setting: to `O=C(NC1CCN(C(=O)Cc2cccc(F)c2F)CC1)C(c1ccccc1)C1CCCCC1` (stereo not drawn) belongs 10000 nM.
In the case of `O=C(NC1CCN(C(=O)CCc2cccnc2)CC1)C(c1ccccc1)C1CCC(F)(F)CC1` (stereo not drawn), in data set [6], the Papp was 16 ×10⁻⁶ cm/s. Also, the IC50 in data set [2] was 631 nM. For the same compound, the bioavailability in data set [3] is 2%. Also, in [4], the CL amounted to 170 µL/min. Also, the half-life in [5] was 18 min.
In the case of `O=C(NC1CCN(C(=O)CCc2cccnc2)CC1)/C(=C/C1CCCCC1)c1ccccc1`, the IC50 in data set [2] is 25100 nM.
Still for that read-out and setting: the value for `COc1ncccc1CCC(=O)N1CCC(NC(=O)C(c2ccccc2)C2CCCCC2)CC1` (stereo not drawn) was 15800 nM.
As to `O=C(NC1CCN(C(=O)/C=C/c2cccnc2)CC1)C(c1ccccc1)C1CCCCC1` (stereo not drawn), in data set [6], the Papp was 8.5 ×10⁻⁶ cm/s. In data set [2], the IC50 was 1000 nM. In [3], the bioavailability was 7%. Besides, the results for the CL (in data set [4]; in the data set on Hepatocyte) were 238 µL/min and 26 µL/min, respectively. This compound also showed a half-life in data set [5] of 18 min.
Consider `O=C(NC1CCN(C(=O)CCc2cccnc2)CC1)C(c1ccccc1)C1CCCCC1` (single isomer, unassigned; epimer B), for which, in data set [2], the IC50 is 316 nM.
